Results from ChEMBL document CHEMBL2010762, “Synthesis of novel 9-O-N-aryl/aryl-alkyl amino carbonyl methyl substituted berberine analogs and evaluation of DNA binding aspects” (Bioorg Med Chem, 2012).
The source made the active and inactive calls. No cut-off for these calls is given here.

How the values were obtained:
Type in all cases: nucleic-acid assay
Conditions in all cases: Bos taurus
Nucleic Acid [1] = test: Binding affinity to calf thymus DNA assessed as change in melting temperature by thermal denaturation assay
Method in brief: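 CT DNA alone or with alkaloid, 10 mM citrate-phosphate buffer pH 7.0. Absorbance at 260 nm was followed while heating from 20 to 100 °C at 0.5 °C/min in 1 cm quartz cuvettes. ΔTm was taken at saturation.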

Nucleic Acid [2] = test: Binding affinity to calf thymus DNA in citrate-phosphate buffer at pH 7 by circular dichroism spectral analysis
Method in brief: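 CD spectra of CT DNA titrated with increasing alkaloid in 10 mM CP buffer pH 7.0 at 20 °C. Output is molar ellipticity, [θ] = [θ]obs/10lC.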

Nucleic Acid [3] = test: Binding affinity to calf thymus DNA assessed as fluorescence quenching by fluorescence spectroscopy analysis
Method in brief: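 Ferrocyanide quenching of alkaloid fluorescence, free and bound to CT DNA, at constant P/D (base pair/alkaloid). KCl and K4[Fe(CN)6] solutions were mixed in different ratios at fixed total ionic strength in 10 mM CP buffer pH 7.0. Intensity was read against rising ferrocyanide. Stern–Volmer quenching constant (Ksv). At least four measurements were averaged per set.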

Nucleic Acid [4] = test: Binding affinity to calf thymus DNA in citrate-phosphate buffer at pH 7 assessed as change in viscosity by hydrodynamic method
Method in brief: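 Relative viscosity of CT DNA in 10 mM CP buffer pH 7.0 at 20 °C with increasing alkaloid (varying D/P), mixed by slow nitrogen bubbling. Flow times were measured in triplicate to 0.01 s. Contour length increase (L/Lo) was plotted against r.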

| ΔTm (Nucleic Acid [1]) [°C] | Activity (Nucleic Acid [2]) | KSV (Nucleic Acid [3]) [M⁻¹] | Activity (Nucleic Acid [4]) | Structure (SMILES) |
| --- | --- | --- | --- | --- |
| 9 | Active | 90 | Active | COc1ccc2cc3[n+](cc2c1OC)CCc1cc2c(cc1-3)OCO2.[Cl-] [BERBERINE CHLORIDE] |
| 15.5 | Active | 57 | Active | COc1ccc2cc3[n+](cc2c1OCC(=O)Nc1ccccc1)CCc1cc2c(cc1-3)OCO2.[Cl-] |
| 12 | – | 37 | Active | COc1ccc2cc3[n+](cc2c1OCC(=O)NCCc1ccccc1)CCc1cc2c(cc1-3)OCO2.[Cl-] |
| 14 | – | 48 | Active | COc1ccc2cc3[n+](cc2c1OCC(=O)NCc1ccccc1)CCc1cc2c(cc1-3)OCO2.[Cl-] |
